Key:
[1] = Stability of the analytes in rat plasma QC samples; assay type: in vitro ADME; conditions: for Free-thaw stability: Measured concentration / Free-thaw stability: Accuracy: 3 free thaw cycles; for Free-thaw stability: Accuracy / Long-tern stability: Accuracy: relative error; for Long-tern stability: Accuracy / Long-tern stability: Measured concentration: −20 °C for 21 d; for Short-tern stability: Measured concentration: room temperature for 8 h
Procedure, shortened: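 Rat (SD male) plasma QC samples at low, medium and high levels, six replicates each. Storage conditions: 4 h at room temperature after preparation, 8 h at room temperature (short-term), 21 days at −20 °C (long-term), and three freeze (−20 °C)/thaw (room temperature) cycles over three consecutive days. Samples were methanol-precipitated with internal standard and measured by HPLC-MS/MS. Stability was reported as relative error.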

[2] = assay type: in vivo, Sprague-Dawley (SD) rats; conditions: for AUC(0-inf) / Cmax / Tmax / half-life / AUC(0-t): male, Sprague-Dawley, plasma, po, 15 mL kg^−1; for AUC(0-inf) / Cmax / Tmax / half-life / AUC(0-t) / absorption into blood (in words): rat; for absorption into blood (in words): oral administration of extract
[3] = double-peak phenomenon, rat plasma, oral extract

| SMILES | Free-thaw stability: Measured concentration ([1]; high QC spiked concentration) [ng/mL] | Free-thaw stability: Measured concentration ([1]; low QC spiked concentration) [ng/mL] | Free-thaw stability: Measured concentration ([1]; medium QC spiked concentration) [ng/mL] | Free-thaw stability: Accuracy ([1]; high QC spiked concentration) [%] | Free-thaw stability: Accuracy ([1]; low QC spiked concentration) [%] | Free-thaw stability: Accuracy ([1]; medium QC spiked concentration) [%] | Long-tern stability: Accuracy ([1]; high QC spiked concentration) [%] | Long-tern stability: Accuracy ([1]; low QC spiked concentration) [%] | Long-tern stability: Accuracy ([1]; medium QC spiked concentration) [%] | Short-tern stability: Measured concentration ([1]; high QC spiked concentration) [ng/mL] | Short-tern stability: Measured concentration ([1]; low QC spiked concentration) [ng/mL] | Short-tern stability: Measured concentration ([1]; medium QC spiked concentration) [ng/mL] | Long-tern stability: Measured concentration ([1]; high QC spiked concentration) [ng/mL] | Long-tern stability: Measured concentration ([1]; low QC spiked concentration) [ng/mL] | Long-tern stability: Measured concentration ([1]; medium QC spiked concentration) [ng/mL] | AUC(0-inf) [2] [ng·h/mL] | Cmax [2] [ng/mL] | Tmax [2] [min] | half-life [2] [min] | absorption into blood (in words) [2] | further results |
| --- | --- | --- | --- | --- | --- | --- | --- | --- | --- | --- | --- | --- | --- | --- | --- | --- | --- | --- | --- | --- | --- |
| O=c1cc(-c2ccc(O)c(O)c2)oc2cc(O)cc(O)c12 [Luteolin, luteolin] | 258.35 ± 4.86 | 6.60 ± 0.18 | 66.03 ± 2.64 | 4.35 | 4.43 | 6.21 | 5.43 | 6.01 | 8.32 | 260.55 ± 0.49 | 6.76 ± 0.18 | 64.88 ± 0.92 | 261.02 ± 4.65 | 6.7 ± 0.76 | 67.34 ± 3.63 | 35.4 | 77.4 ± 25.7 | 5 | 36.08 ± 0.24 |  |  |
| C[C@@H]1O[C@@H](OC[C@H]2O[C@@H](Oc3c(-c4ccc(O)c(O)c4)oc4cc(O)cc(O)c4c3=O)[C@H](O)[C@@H](O)[C@@H]2O)[C@H](O)[C@H](O)[C@H]1O [Rutin] | 437.7 ± 10.02 | 6.2 ± 1.88 | 110.30 ± 8.24 | 4.58 | 2.48 | 7.54 | 2.55 | 4.30 | 4.68 | 426.82 ± 18.15 | 6.36 ± 6.81 | 108.48 ± 7.41 | 429.20 ± 19.79 | 6.31 ± 5.88 | 107.37 ± 9.98 |  | 131 ± 18.3 | 5 |  | rapidly absorbed | AUC(0-t) [2]: 50.7 ng·h/mL; AUC0–∞ (mean ± SD) ([2]; rat plasma, single oral administration of extract 15 mL kg^−1, n = 6): 3039.62 ± 54.07 ng/L/h |
| O=c1cc(-c2ccc(O)cc2)oc2cc(O)cc(O)c12 [Apigenin, apigenin] | 494.36 ± 4.99 | 7.34 ± 0.32 | 124.68 ± 6.33 | 5.51 | 3.67 | 6.63 | 3.51 | 7.06 | 6.48 | 490.89 ± 7.31 | 7.17 ± 1.91 | 123.78 ± 2.47 | 484.98 ± 5.09 | 7.58 ± 0.51 | 124.51 ± 4.02 |  | 146 ± 14.9 | 180 | 298.5 ± 0.16 | absorbed very slowly | time of first peak of the plasma concentration–time curve [2, 3]: 5 min; time of second peak of the plasma concentration–time curve [2, 3]: 180 min |
| COc1ccc(-c2cc(=O)c3c(O)cc(O)cc3o2)cc1 [Acacetin, acacetin] | 108.48 ± 6.51 | 4.81 ± 0.22 | 26.99 ± 4.36 | 6.21 | 4.11 | 3.13 | 3.46 | 4.11 | 1.38 | 107.02 ± 3.38 | 4.69 ± 0.36 | 27.31 ± 5.34 | 105.68 ± 9.65 | 4.81 ± 0.27 | 26.53 ± 3.21 | 17.7 | 31.9 ± 17.6 | 10 | 96.87 ± 0.12 | rapidly absorbed | AUC(0-t) [2]: 15.3 ng·h/mL |
| C[C@@H]1O[C@@H](O[C@@H]2[C@@H](O)[C@H](OCCc3ccc(O)c(O)c3)O[C@H](CO)[C@H]2OC(=O)/C=C/c2ccc(O)c(O)c2)[C@H](O)[C@H](O)[C@H]1O [Acteoside, acteoside] | 2132.91 ± 11.91 | 2.1 ± 0.14 | 544.87 ± 4.54 | 5.21 | 3.45 | 4.92 | 6.94 | 1.97 | 4.16 | 2150.14 ± 11.92 | 2.11 ± 0.13 | 548.82 ± 2.92 | 2167.98 ± 18.52 | 2.07 ± 0.12 | 540.92 ± 9.44 |  | 650 ± 16.4 | 10 | 46.8 ± 0.35 | rapidly absorbed |  |
| O=c1c(O)c(-c2ccc(O)c(O)c2)oc2cc(O)cc(O)c12 [Quercetin, quercetin] | 67.46 ± 2.42 | 2.78 ± 0.89 | 17.48 ± 1.19 | 4.62 | 5.30 | 6.72 | 6.02 | 3.03 | 5.43 | 66.98 ± 7.47 | 2.80 ± 1.62 | 17.12 ± 1.22 | 68.36 ± 3.68 | 2.72 ± 0.32 | 17.27 ± 2.69 | 18.2 | 20.1 ± 24.9 | 5 | 46.03 ± 0.09 | rapidly absorbed | AUC(0-t) [2]: 9.31 ng·h/mL |
